Test results published in ChEMBL document CHEMBL1165866, “Design, synthesis, and in vitro antitumor evaluation of novel diaryl ureas derivatives” (Eur J Med Chem, 2010).

Legend:
[1] = system: MDA-MB-231; assay: Cytotoxicity against human MDA-MB-231 cells assessed as growth inhibition at 10 uM after 72 hrs by MTT based WST-8 assay; format: functional; conditions: MDA-MB-231, 72 h, read-out: GI
Summary of the method: (§1)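 Single-concentration screen at 10 μM. Cells in RPMI1640 with 10% FBS were seeded at 5.0×10^3 cells/well, adhered for 4 h, then exposed for 72 h at 37 °C, 5% CO2. Medium was removed and WST-8 reagent added for 1.5 h. Absorbance was read at 450 nm with 650 nm correction and growth was expressed as percentage of vehicle-control absorbance.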

[2] = system: A549; assay: Cytotoxicity against human A549 cells assessed as growth inhibition after 72 hrs by MTT based WST-8 assay; format: functional, cell-based; conditions: A549, 72 h
Summary of the method: (§2)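 Cells in RPMI1640 with 10% FBS were seeded at 5.0×10^3 cells/well and left to adhere for 4 h at 37 °C, 5% CO2. Compound was then added for 72 h. Medium was removed and WST-8 reagent (stock: 5 mM WST-8, 0.2 mM 1-methoxyphenazinium salt, 150 mM NaCl) was added for 1.5 h at 37 °C. A450 was read with 650 nm correction. IC50 was taken from concentration–response curves as % of vehicle-control absorbance.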

[3] = system: MDA-MB-231; assay: Cytotoxicity against human MDA-MB-231 cells assessed as growth inhibition after 72 hrs by MTT based WST-8 assay; format: functional, cell-based; conditions: MDA-MB-231, 72 h; summary of the method: as §2
[4] = system: A549; assay: Cytotoxicity against human A549 cells assessed as growth inhibition at 10 uM after 72 hrs by MTT based WST-8 assay; format: functional; conditions: A549, 72 h, read-out: GI; summary of the method: as §1

SMILES	inhibition of growth at 10 µM [1]	IC50 [2]	IC50 [3]	inhibition of growth at 10 µM [4]
O=C(Nc1ccc(Oc2ccc(-c3nccs3)cc2)cc1)Nc1cc(C(F)(F)F)ccc1Cl	60.4%	7.04 µM	8.9 µM	75.5%
O=C(Nc1ccc(Oc2ccc(-c3nccs3)cc2)cc1)Nc1ccc(Cl)c(C(F)(F)F)c1	69.6%	3.81 µM	6.06 µM	77.6%
O=C(Nc1ccc(Oc2ccc(-c3nccs3)cc2)cc1)Nc1ccc(Cl)c([N+](=O)[O-])c1	72.8%	3.89 µM	6.87 µM	77.1%
COC(=O)c1sccc1NC(=O)Nc1ccc(Oc2ccc(-c3nccs3)cc2)cc1	11%	–	–	6.78%
O=C(Nc1ccc(Cl)cc1)Nc1ccc(Oc2ccc(-c3ncc[nH]3)cc2)cc1	47.6%	–	–	8.86%
O=C(Nc1ccc(Oc2ccc(-c3ncc[nH]3)cc2)cc1)Nc1cc(Br)cc(C(F)(F)F)c1	-13.6%	–	–	44.1%
O=C(Nc1ccc(Oc2ccc(-c3ncc[nH]3)cc2)cc1)Nc1ccc(F)c(Cl)c1	4.2%	–	–	14.6%
COC(=O)c1sccc1NC(=O)Nc1ccc(Oc2ccc(-c3ncc[nH]3)cc2)cc1	-1.46%	–	–	2.34%
O=C(Nc1ccc(Oc2ccc(-c3ncc[nH]3)cc2)cc1)Nc1ccc(F)c(C(F)(F)F)c1	26.6%	10.5 µM	–	63.3%
Cc1ccc(NC(=O)Nc2ccc(Oc3ccc(-c4ncc[nH]4)cc3)cc2)cc1	49.3%	–	–	24.6%
O=C(Nc1ccccc1)Nc1ccc(Oc2ccc(-c3ncc[nH]3)cc2)cc1	11.4%	–	–	7.09%
O=C(Nc1ccc(Oc2ccc(-c3nccs3)cc2)cc1)Nc1cccc(C(F)(F)F)c1	64.1%	5.56 µM	9.55 µM	71.5%
O=C(Nc1ccc(Cl)cc1)Nc1ccc(Oc2ccc(-c3nccs3)cc2)cc1	32.5%	–	–	17.7%
Cc1ccc(NC(=O)Nc2ccc(Oc3ccc(-c4nccs4)cc3)cc2)cc1	22.8%	–	–	15.6%
O=C(Nc1ccc(Oc2ccc(-c3ncc[nH]3)cc2)cc1)Nc1ccc(Cl)c(C(F)(F)F)c1	38.1%	7.09 µM	–	67.9%
O=C(Nc1ccc(Oc2ccc(-c3ncc[nH]3)cc2)cc1)Nc1cc(C(F)(F)F)ccc1Cl	32.3%	–	–	22.3%
O=C(Nc1ccc(Oc2ccc(-c3ncc[nH]3)cc2)cc1)Nc1ccc(Cl)c([N+](=O)[O-])c1	3.36%	–	–	12.4%
O=C(Nc1ccc(Oc2ccc(-c3nccs3)cc2)cc1)Nc1ccc(F)c(C(F)(F)F)c1	71.8%	4.98 µM	8.66 µM	76.4%
O=C(Nc1ccc(Oc2ccc(-c3nccs3)cc2)cc1)Nc1cc(Br)cc(C(F)(F)F)c1	72.8%	2.71 µM	4.19 µM	81.7%
O=C(Nc1ccc(Oc2ccc(-c3nccs3)cc2)cc1)Nc1ccc(F)c(Cl)c1	43.9%	–	–	37.3%
O=C(Nc1ccc(Oc2ccc(-c3ncc[nH]3)cc2)cc1)Nc1cccc(C(F)(F)F)c1	28.1%	–	–	30%
CNC(=O)c1cc(Oc2ccc(NC(=O)Nc3ccc(Cl)c(C(F)(F)F)c3)cc2)ccn1 [SORAFENIB]	79.6%	5.21 µM	7.62 µM	81.2%
